RanGTP-Imp inh – inhibitors of RanGTP-importin-beta interaction, primary screen, biochemical, FRET, CFP-Ran, YFP-importin-beta, homogeneous. hit rate 1.1% among 300,000. cell-free CFP-Ran/YFP-importin-beta FRET ratio. inhibition, % (concentration not given with the values);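 active = more than half of the replicate wells show a fall in the fluorescence ratio signal beyond about 16%, limit read from the data, passing the limit was not always enough; inconclusive = exactly half of the replicate wells pass the set limit; inactive = fewer than half of replicates pass the limit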;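 also: 0% = DMSO wells and 100% = Ran loaded with GDP instead of GTP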
Tb hexokinase – T. brucei hexokinase 1 inhibition. hit rate 0.11% among 220,000. inhibition, % at 10 µM. AID 1430. recombinant TbHK1, G6PDH-coupled NADH A340;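 active = inhibition of 50% or more in the single-dose primary screen; inactive = inhibition below 50%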
Runt-CBFb FRET – Runt domain-CBFb interaction inhibition | Cerulean-Runt/Venus-CBFb FRET ratio 530/480, 1 h | AID 1496 | inhibition, % at 20 µM | Q01196+Q13951 | hit rate 0.46% among 220,000;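 active = inhibition over about 50% at 20 µM in the single-dose screen, limit read from the data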;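 also: 0% = DMSO wells and 100% = excess unlabeled CBFb competitor control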
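Measured by: fluorescence energy transfer, 422 nm excitation, 530/480 nm emission; Assay system: Cerulean-Runt domain; Medium: Tris pH 7.5 buffer with BSA; Measure: loss of energy transfer signal; Controls: 5 µM unlabeled CBFb as full-inhibition high control; Incubation: protein complex preformed 1 h, compound exposure 1 h, room temperature, dark.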
Runt-SMMHC FRET – blocks binding of human RUNX1 Runt domain to CBFb-SMMHC; Cerulean-Runt/Venus-CBFb-SMMHC FRET ratio 530/480, 1 h; hit rate 0.74% among 220,000; inhibition, % at 20 µM; Q01196+Q13951;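 active = mean inhibition across duplicate retests at 20 µM reaching about 50%, limit read from the data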;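 also: 0% = DMSO wells and 100% = wells with excess untagged CBFb-SMMHC; inhibitors lower the FRET ratio by blocking Runt binding to CBFb-SMMHC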
Hck Nef HTS – human Hck-Nef kinase inhibition; P08631; Recombinant Hck-YEEI plus Nef, Z-Lyte FRET kinase assay; inhibition, % at 20 µM; hit rate 0.68% among 220,000; AID 463187;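 active = Hck-Nef kinase inhibition above about 50%, limit read from the data; inactive = inhibition below that limit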;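 also: 0% = DMSO with Hck plus Nef and 100% = Hck alone without Nef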
Target sequence (P08631 whole entry, looked up): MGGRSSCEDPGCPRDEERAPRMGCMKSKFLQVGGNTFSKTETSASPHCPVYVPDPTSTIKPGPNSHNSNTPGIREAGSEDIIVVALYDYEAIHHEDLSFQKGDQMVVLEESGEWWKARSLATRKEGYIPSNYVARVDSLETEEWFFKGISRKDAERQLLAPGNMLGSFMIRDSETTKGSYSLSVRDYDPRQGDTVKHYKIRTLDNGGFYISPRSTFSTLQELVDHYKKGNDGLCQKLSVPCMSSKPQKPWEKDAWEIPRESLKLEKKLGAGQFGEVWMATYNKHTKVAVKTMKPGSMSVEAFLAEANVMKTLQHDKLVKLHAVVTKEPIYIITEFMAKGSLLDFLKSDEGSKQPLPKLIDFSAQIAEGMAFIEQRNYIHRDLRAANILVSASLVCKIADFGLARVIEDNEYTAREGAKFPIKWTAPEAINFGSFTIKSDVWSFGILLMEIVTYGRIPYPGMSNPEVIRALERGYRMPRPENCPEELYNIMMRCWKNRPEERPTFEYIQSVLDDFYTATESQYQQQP
p97 inhibitor – blocks human p97 ATPase activity; recombinant p97 ATPase, Kinase-Glo ATP luminescence, 3 h; hit rate 0.42% among 220,000; AID 1481; P55072; inhibition, % at 8 µM; in the data active = inhibition above about 15%;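 also: 0% = DMSO vehicle and 100% = wells lacking enzyme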
p97 inh conf – confirmation of human p97 ATPase inhibitors; shares compounds with p97 inhibitor; recombinant p97 ATPase, Kinase-Glo ATP luminescence; inhibition, % at 8 µM; hit rate 44% among 760; AID 1517;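 active = percent inhibition of p97 ATPase above a set limit, the primary screen's mean plus 3 SD, cut at about 15% in these data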;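 also: 0% = DMSO wells and 100% = wells lacking p97 protein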
* = called active by the depositor; ? = inconclusive; / = not tested or not shown. Only some compounds are listed: those with a hit (about 2.1% of all), similar ones and a draw of the others.

SMILES | RanGTP-Imp inh | Tb hexokinase | Runt-CBFb FRET | Runt-SMMHC FRET | Hck Nef HTS | p97 inhibitor | p97 inh conf
CC(Sc1nc2scc(-c3ccccc3)c2c(=O)[nH]1)C(=O)NC(N)=O (stereo unspecified) | 5.4 | -14.8 | 2.2 | -1.9 | 14.2 | 14.9* | 24.2*
NC1=NC2(CCCCC2)N(c2cccc(Cl)c2)C(N)=N1 | ? | 3.6 | 1.3 | 0.7 | -2.9 | 25.0* | 1.7
O=C(Nc1ccc(Cl)cn1)C1C(c2ccccc2)C1(Cl)Cl (stereo unspecified) | -0.8 | 3.3 | 0.9 | -0.5 | 14.2 | 16.7* | 23.1*
Cc1cccc(C)c1NC(=O)COC(=O)c1cccnc1 | 0.0 | 6.2 | -1.2 | -4.1 | 13.6 | 17.4* | 5.5
Cc1[nH]c2ccccc2c1/C=N/Nc1cccc(C(=O)O)c1 | -1.4 | -8.5 | -1.3 | -12.8 | 7.9 | 18.5* | 19.1*
Cc1[nH]c2ccccc2c1/C=N/NC(=O)c1cc(-c2ccccc2)n[nH]1 | 0.2 | -22.2 | -1.6 | -5.1 | 20.4 | 20.6* | 17.3*
Cc1cc(=O)n(C2CCS(=O)(=O)C2)[nH]1 (stereo unspecified) | / | -2.2 | -0.6 | 0.0 | 18.0 | 24.1* | 6.2
CCCc1cc(=O)n2nc(N3CCC(C(=O)NCc4ccco4)CC3)sc2n1 | -0.6 | / | / | / | / | / | /
Cc1cc(=O)oc(C)c1C(=O)Nc1ccc2nsnc2c1 | 3.3 | -15.2 | -2.2 | 2.6 | 1.0 | 3.1 | /
N#Cc1c(Nc2ccccc2)c(/C=N/N=C/c2ccccc2)c[nH]c1=O | 5.9 | -14.0 | 1.2 | 1.3 | 2.0 | 4.3 | /
O=C1NN(c2ccc(Cl)c(Cl)c2)C(=O)/C1=C/c1cccc(OC(=O)c2cccs2)c1 | -2.9 | 7.5 | 1.7 | -2.0 | 21.8 | 19.2* | 7.1
Cc1c(CCC(=O)NCCCn2ccnc2)c(=O)oc2cc3oc4c(c3cc12)CCCC4 | 2.0 | / | / | / | / | / | /
Cc1ccc(NC(=S)N2CCN(Cc3ccccc3)CC2)cc1 | -0.2 | -5.0 | -2.2 | 2.0 | 24.9 | 2.6 | /
O=C(CC1CCCC1)Nc1ccc2c(c1)CCC2 | -4.0 | 0.1 | -3.8 | -2.2 | 0.9 | 46.2* | 4.1
COc1ccccc1CNC(=O)CSc1nc2ccccc2c(=O)n1CCCN1CCOCC1 | -1.6 | -1.0 | -1.9 | -2.0 | 6.7 | -1.4 | /
CCN(CCCCCN(C)C)Cc1cc2ccccc2o1 | 5.8 | 4.3 | 1.4 | 5.4 | 3.4 | 1.6 | /
O=C1NC(=Nc2ccc(O)cc2)S/C1=C\C=C\c1ccco1 | 2.1 | -11.9 | 10.0 | -11.3 | 94.2* | 35.9* | 31.3*
CC(=O)c1sc(C(C)(C)C)cc1NC(=O)/C=C/C(=O)O | -0.4 | -12.0 | 0.5 | -1.1 | 8.8 | 15.2* | 8.9
NS(=O)(=O)c1ccc(-c2ccc(/C=C3\C(=O)Nc4ccccc43)o2)cc1 | 4.0 | / | / | / | / | / | /
COC(=O)C1(CCSC)NC(c2ccc(O)c(OC)c2)C2C(=O)N(c3ccc(C)cc3)C(=O)C21 (stereo unspecified) | 2.1 | -2.5 | 0.6 | -0.5 | 19.9 | 5.6 | /
COc1cc(/C=C2/SC(=Nc3ccc(O)cc3)NC2=O)cc(OC)c1O | 1.4 | -17.6 | -4.1 | -51.1 | 32.0 | 26.0* | 20.1*
CC(=O)N(c1ccccc1C)C1CCCC1 | 3.4 | -8.0 | -1.0 | 0.7 | 4.3 | -0.5 | /
Cc1nn2c(-c3cccc(NC(=O)CN4CCOCC4)c3)nnc2c2ccccc12 | ? | -3.3 | / | / | 2.3 | 4.1 | /
Nc1c(N2CCCC2)cc(Cl)c2nonc12 | -3.6 | 0.1 | -7.9 | -19.7 | 8.9 | 31.7* | 19.9*
CCOc1ccc(NC(=O)N(CCC(C)C)C2CCN(C(C)=O)CC2)cc1 | -5.3 | -3.5 | -1.0 | 1.3 | -2.1 | -0.4 | /
SMILES | RanGTP-Imp inh | Tb hexokinase | Runt-CBFb FRET | Runt-SMMHC FRET | Hck Nef HTS | p97 inhibitor | p97 inh conf
Nc1ccc(N2CCCCC2)c2nonc12 | -3.5 | -4.6 | 1.1 | -2.4 | 23.6 | 44.2* | 10.4
O=C1CCN2C=Nc3cccc4ccc1c2c34 | 69.3* | 35.1 | -65.5 | 79.3 | -5.6 | 26.3* | 8.5
CCN(CC)C(=O)Cn1cc(C(=O)C(=O)NCc2ccccn2)c2ccccc21 | 4.8 | / | / | / | / | / | /
CCCc1nc2c(=O)n(C)c(=O)nc-2n(C)n1 | / | 6.9 | -2.2 | -10.8 | -11.1 | 31.6* | 29.2*
C/C(=N\NC(=O)c1cccc(F)c1)c1ccc(Br)s1 | -2.4 | 0.6 | -0.7 | -3.9 | 0.2 | 19.0* | 1.8
O=C(Cc1c(O)c2ccccc2[nH]c1=O)NCc1cccc(F)c1 | -4.1 | 1.9 | -1.3 | -1.8 | -2.4 | 3.6 | /
OC(CNCCC1C=Nc2ccccc21)Cn1c2ccc(Cl)cc2c2cc(Cl)ccc21 (stereo unspecified) | -0.7 | 22.5 | -2.9 | 5.1 | 7.9 | 26.2* | 25.7*
COc1cc(OC)cc(C(=O)c2c(C)c(C#N)c3ccccn23)c1 | -2.3 | / | / | / | / | / | /
O=S(=O)(c1ccc(Cl)cc1)c1snnc1-c1ccccc1 | 5.1 | 4.6 | 2.8 | 13.3 | 5.2 | 15.8* | 13.3
Clc1ccccc1C1CC(c2ccccc2)=Nc2ccccc2N1 (stereo unspecified) | -1.4 | 0.7 | 0.0 | -4.2 | 6.8 | 14.9* | 6.5
O=C(Cn1ccc([N+](=O)[O-])n1)NCc1cccnc1 | 1.8 | -4.3 | -1.7 | -1.4 | 0.7 | -0.5 | /
CCOC(=O)c1sc(Nc2ccccc2)nc1C | -1.4 | -25.3 | -3.6 | -0.8 | 0.3 | -3.0 | /
COc1ccc2ccccc2c1/C=N/NC(=O)c1sc(N)c(C#N)c1C | 4.4 | 8.3 | -10.1 | -9.6 | 11.7 | 17.6* | 39.3*
COc1cc2c(cc1OC)C(C)N(C(=O)c1cccs1)CC2 (stereo unspecified) | 1.9 | 0.5 | 1.6 | -4.3 | -2.6 | 15.6* | 20.5*
COn1c(=O)c(-c2ccc(Cl)cc2)[n+]([O-])c2ccccc21 | 1.4 | -17.7 | -0.6 | 0.8 | 1.2 | 5.4 | /
CC1CCN(CC(O)COc2ccc(-c3ccccc3)cc2)CC1 (stereo unspecified) | -2.8 | / | / | / | / | / | /
CC1=Nc2ccccc2/C1=C/c1sc(=S)n(-c2cccc(C(=O)O)c2)c1O | 2.7 | 2.0 | -58.4 | -197.5 | 4.3 | 16.4* | 34.6*
CCOC(=O)C1=C(COC(=O)c2c(OC)cccc2OC)NC(=O)NC1C (stereo unspecified) | 4.4 | / | / | / | / | / | /
COc1ccc([N+](=O)[O-])cc1NC(=O)Cn1ccc(C(F)(F)F)n1 | 1.1 | -19.8 | -0.7 | -5.3 | 4.5 | -1.6 | /
CCOC(=O)C1CCCN(C(=O)c2cc3c(=O)n4ccccc4nc3s2)C1 (stereo unspecified) | -2.4 | / | / | / | / | / | /

High-throughput results as filed in PubChem.
